# Assay results: ChEMBL document CHEMBL1134641, “Progress toward the development of a safe and effective agent for treating reentrant cardiac arrhythmias: synthesis and evaluation of ibutilide analogues with enhanced metabolic stability and diminished proarrhythmic potential” (2001)
# Experiments:
# [1] = species: Homo sapiens; assay: Metabolic stability in relative to 31E observed on incubation with human liver microsomes; format: functional; conditions: Microsome
# In short: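 Pooled human liver microsomes, 1 mg protein/mL, in 50 mM potassium phosphate pH 7.4. Substrate at 0.4-0.5 µM final; preincubated at 37 °C, then started with an NADPH-generating system (isocitrate/isocitrate dehydrogenase). Aliquots taken up to 20 min and quenched in acetonitrile. Remaining substrate measured by reversed-phase HPLC with fluorescence detection. Log-concentration vs time slope taken; ratio reported as reference slope/test slope; values >20 treated as stable. Three experiments.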
# [2] = species: Oryctolagus cuniculus; assay: Mean dose of test compound at which a statistically significant increase was first observed and the dose for the maximum increase in MAPD90 in rabbits (0.5-1.0); format: functional
# In short: (§1)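 Male New Zealand white rabbits (2.5-3.5 kg), anesthetized and instrumented. Methoxamine infused at 10 µg/kg/min; methoxamine baseline taken after 15 min. Compound, dissolved in 0.1 M fumaric acid in absolute EtOH and diluted with saline, given as a continuous iv infusion of 5 mg/kg over 30 min. QTc (QT/√RR) and MAPD90 followed over time; cumulative mg/kg dose recorded at first significant rise (one-way ANOVA, p≤0.05) and at maximum rise.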
# [3] = species: Oryctolagus cuniculus; assay: Mean dose at which PVTs (Polymorphic ventricular tachyarrhythmias) were observed in rabbits; format: functional, Cardiac ventricle
# In short: (§2)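 Male New Zealand white rabbits (2.5-3.5 kg), anesthetized and instrumented. Methoxamine infused at 10 µg/kg/min; baseline taken after 15 min. Compound in 0.1 M fumaric acid/EtOH diluted with saline, infused IV at 5 mg/kg over 30 min. Readouts: QTc and MAPD90 maxima vs methoxamine baseline, with accumulated dose, and dose at EAD or PVT onset. ANOVA, p ≤ 0.05.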
# [4] = species: Oryctolagus cuniculus; assay: Maximum increase in the ventricular monophasic action potential duration at 90% repolarization from the methoxamine infusion baseline in rabbits; format: functional, Cardiac ventricle; in short: as §2
# [5] = species: Oryctolagus cuniculus; assay: Mean dose of test compound at which a statistically significant increase was first observed and the dose for the maximum increase in QTc interval in rabbits (0.25-5.0); format: functional; in short: as §1
# [6] = tested on: Oryctolagus cuniculus; assay: In vivo evaluation of potential efficacy observed as the maximum increase in QTc interval from the methoxamine infusion baseline in rabbits; format: functional; in short: as §2
# [7] = species: Oryctolagus cuniculus; assay: Mean dose at which EADs (early after depolarizations) began to develop in rabbits; format: functional; in short: as §2
# [8] = species: Oryctolagus cuniculus; assay: Mean dose of test compound at which a statistically significant increase was first observed and the dose for the maximum increase in MAPD90 in rabbits; format: functional; in short: as §2
# [9] = species: Oryctolagus cuniculus; assay: Mean dose of test compound at which a statistically significant increase was first observed and the dose for the maximum increase in QTc interval in rabbits; format: functional; in short: as §1
# [10] = species: Oryctolagus cuniculus; assay: Mean dose of test compound at which a statistically significant increase was first observed and the dose for the maximum increase in MAPD90 in rabbits (0.5-2.0); format: functional; in short: as §1
# [11] = species: Oryctolagus cuniculus; assay: Mean dose of test compound at which a statistically significant increase was first observed and the dose for the maximum increase in MAPD90 in rabbits (0.25-5.0); format: functional; in short: as §1
# [12] = species: Oryctolagus cuniculus; assay: Mean dose of test compound at which a statistically significant increase was first observed and the dose for the maximum increase in QTc interval in rabbits (0.1-1.0); format: functional; in short: as §1
# [13] = species: Oryctolagus cuniculus; assay: Mean dose of test compound at which a statistically significant increase was first observed and the dose for the maximum increase in MAPD90 in rabbits (0.1-5.0); format: functional; in short: as §2
# [14] = species: Oryctolagus cuniculus; assay: Mean dose of test compound at which a statistically significant increase was first observed and the dose for the maximum increase in MAPD90 in rabbits (0.25-1.0); format: functional; in short: as §1
# [15] = species: Oryctolagus cuniculus; assay: Mean dose of test compound at which a statistically significant increase was first observed and the dose for the maximum increase in MAPD90 in rabbits (0.1-0.5); format: functional; in short: as §2
# [16] = species: Oryctolagus cuniculus; assay: Mean dose of test compound at which a statistically significant increase was first observed and the dose for the maximum increase in QTc interval in rabbits (0.1-0.25); format: functional; in short: as §1
# [17] = species: Oryctolagus cuniculus; assay: Mean dose of test compound at which a statistically significant increase was first observed and the dose for the maximum increase in MAPD90 in rabbits (0.1-1.0); format: functional; in short: as §2
# [18] = species: Oryctolagus cuniculus; assay: Mean dose of test compound at which a statistically significant increase was first observed and the dose for the maximum increase in QTc interval in rabbits (0.1-0.5); format: functional; in short: as §1
# [19] = species: Oryctolagus cuniculus; assay: Mean dose of test compound at which a statistically significant increase was first observed and the dose for the maximum increase in MAPD90 in rabbits (0.1-2.0); format: functional; in short: as §2
# [20] = species: Oryctolagus cuniculus; assay: Mean dose of test compound at which a statistically significant increase was first observed and the dose for the maximum increase in MAPD90 in rabbits (0.1-0.25); format: functional; in short: as §2
# [21] = species: Oryctolagus cuniculus; assay: Mean dose of test compound at which a statistically significant increase was first observed and the dose for the maximum increase in MAPD90 in rabbits (0.25-0.5); format: functional; in short: as §2
# [22] = species: Oryctolagus cuniculus; assay: Mean dose of test compound at which a statistically significant increase was first observed and the dose for the maximum increase in MAPD90 in rabbits (0.25-2.0); format: functional; in short: as §1
# [23] = species: Oryctolagus cuniculus; assay: Mean dose of test compound at which a statistically significant increase was first observed and the dose for the maximum increase in QTc interval in rabbits (0.2-1.0); format: functional; in short: as §1
SMILES,Metabolic stability relative to 31E [1],Dose [3],MAPD90 [4],QTc interval [6],Dose [7],Dose [9],other results
CCN(CCCCCC(C)(C)F)CCC[C@H](O)c1ccc(NS(C)(=O)=O)cc1,> 2000%,–,–,–,–,–,–
CCCCCCCN(CC)CCCC(O)c1ccc(NS(C)(=O)=O)cc1 (configuration not stated) [IBUTILIDE],–,1 mg/kg,65 ms,85 ms,1.7 mg/kg,–,Dose [2]: 1 mg/kg; Dose [5]: 5 mg/kg
CCN(CCCCCCC(F)F)CCCC(O)c1ccc(NS(C)(=O)=O)cc1 (configuration not stated),> 2000%,0.3 mg/kg,48 ms,71 ms,0.3 mg/kg,0.25 mg/kg,Dose [8]: 0.25 mg/kg
CCN(CC/C=C/c1ccc(NS(C)(=O)=O)cc1)CCCCCC(C)F (configuration not stated),300%,1.5 mg/kg,133 ms,75 ms,0.3 mg/kg,2 mg/kg,Dose [10]: 2 mg/kg
CCN(CCCCCC(F)F)CCCC(O)c1ccc(NS(C)(=O)=O)cc1 (configuration not stated),> 2000%,–,–,–,–,–,–
CCN(CCCCCC(C)(C)F)CCCC(O)c1ccc(NS(C)(=O)=O)cc1 (configuration not stated),> 2000%,0.25 mg/kg,96 ms,136 ms,0.9 mg/kg,0.25 mg/kg,Dose [2]: 1 mg/kg
CCCCCCCN(CC)CCC[C@H](O)c1ccc(NS(C)(=O)=O)cc1,–,0.2 mg/kg,105 ms,145 ms,1.6 mg/kg,0.25 mg/kg,Dose [11]: 5 mg/kg
CCN(CCCCCC(C)(C)F)CCC[C@H](O)c1ccc(NS(C)(=O)=O)cc1 [TRECETILIDE],–,–,69 ms,83 ms,–,–,Dose [12]: 1 mg/kg; Dose [13]: 5 mg/kg
CCCCCCCN(CC)CCC[C@@H](O)c1ccc(NS(C)(=O)=O)cc1,100%,0.3 mg/kg,69 ms,112 ms,0.2 mg/kg,0.25 mg/kg,Dose [14]: 1 mg/kg
CCN(CCCCCC(C)F)CCCCc1ccc(NS(C)(=O)=O)cc1 (configuration not stated),300%,1.1 mg/kg,56 ms,94 ms,0.2 mg/kg,–,Dose [2]: 1 mg/kg; Dose [5]: 0.5 mg/kg
CCN(CCCCCCC(F)F)CCC[C@H](O)c1ccc(NS(C)(=O)=O)cc1,–,0.25 mg/kg,58 ms,118 ms,0.5 mg/kg,–,Dose [15]: 0.5 mg/kg; Dose [16]: 0.25 mg/kg
CCN(CCCCCC(C)F)CCCC(O)c1ccc(NS(C)(=O)=O)cc1.O=C(O)/C=C/C(=O)O (configuration not stated),1300%,0.2 mg/kg,143 ms,166 ms,0.3 mg/kg,0.25 mg/kg,Dose [8]: 0.25 mg/kg
CCN(CCCCCC(C)F)CCC[C@H](O)c1ccc(NS(C)(=O)=O)cc1 (some centres not stated),> 2000%,0.4 mg/kg,90 ms,130 ms,0.2 mg/kg,–,Dose [17]: 1 mg/kg; Dose [16]: 0.25 mg/kg
CCN(CCCCCCCF)CCC[C@H](O)c1ccc(NS(C)(=O)=O)cc1,400%,0.9 mg/kg,76 ms,105 ms,0.25 mg/kg,–,Dose [13]: 5 mg/kg; Dose [16]: 0.25 mg/kg
CCN(CCCCCCCF)CCCCc1ccc(NS(C)(=O)=O)cc1,100%,0.1 mg/kg,52 ms,96 ms,1 mg/kg,–,Dose [18]: 0.5 mg/kg; Dose [19]: 2 mg/kg
CCN(CCCCCC(C)(C)F)CCC[C@@H](O)c1ccc(NS(C)(=O)=O)cc1,–,0.27 mg/kg,59 ms,92 ms,0.5 mg/kg,–,Dose [16]: 0.25 mg/kg; Dose [20]: 0.25 mg/kg
CCN(CCCCCC(C)(C)F)CCCCc1ccc(NS(C)(=O)=O)cc1,300%,–,90 ms,105 ms,–,–,Dose [5]: 5 mg/kg; Dose [11]: 5 mg/kg
CCN(CCCCCC(C)(F)F)CCC[C@H](O)c1ccc(NS(C)(=O)=O)cc1,–,0.3 mg/kg,92 ms,106 ms,0.3 mg/kg,–,Dose [12]: 1 mg/kg; Dose [20]: 0.25 mg/kg
CCN(CCCCCC(C)(F)F)CCCC(O)c1ccc(NS(C)(=O)=O)cc1 (configuration not stated),–,0.7 mg/kg,118 ms,96 ms,0.4 mg/kg,0.25 mg/kg,Dose [14]: 1 mg/kg
CCN(CCCCCC(F)F)CCC[C@H](O)c1ccc(NS(C)(=O)=O)cc1,–,0.3 mg/kg,123 ms,154 ms,0.2 mg/kg,–,Dose [21]: 0.5 mg/kg; Dose [16]: 0.25 mg/kg
CCN(CCCCC(C)(C)F)CCCC(O)c1ccc(NS(C)(=O)=O)cc1 (configuration not stated),–,3.6 mg/kg,178 ms,174 ms,1.4 mg/kg,–,Dose [22]: 2 mg/kg; Dose [23]: 1 mg/kg
